Several values for one entry are separate records, joined by “and”; a condition that tells them apart may be missing. Identical values can stand only once. Like-named read-outs stand apart in the source and are kept apart here. Marks after values point to notes of the source that are not given here. One block for each compound: values may come before it.
Key:
[1] = assay type: in vivo, healthy subjects (human); settings: for Geometric Mean Ratio (90%CI) of AUClast / Geometric Mean Ratio (90%CI) of Cmax / Geometric Mean Ratio (90%CI) of AUCinf: istradefylline + rifampin vs istradefylline alone; for AUC(0-t): AUClast
In short: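 Crossover in 20 healthy humans. Single oral 40 mg tablet of the test compound given after ≥8 h fast, alone (period 1) or on day 8 of rifampin 600 mg once daily (days 1–20, dosed 2 h after test compound). Venous plasma sampled predose to 312 h. Noncompartmental AUClast and AUCinf, reported as geometric means and geometric mean ratios with 90% CI.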

Safety and tolerability = assay type: in vivo, healthy subjects (human); settings: for Subjects who experienced AEs: 20 subjects
[2] = ref data on file; Kyowa Kirin Pharmaceutical Development, Inc.; cited from earlier work
[3] = ref data on file; Kyowa Kirin Pharmaceutical Development, Inc.; cited from earlier work; remark: listed apart in the source
[4] = cited from earlier work
[5] = tested on: cytochrome P450 (CYP) isoenzymes; settings: ref data on file; Kyowa Kirin Pharmaceutical Development, Inc.; cited from earlier work
[6] = in those who received various CYP3A4 inhibitors; 1449 healthy subjects and PD patients; cited from earlier work
[7] = coadministration of ketoconazole, healthy subjects; cited from earlier work
P‐glycoprotein (P‐gp) = settings: ref data on file; Kyowa Kirin Pharmaceutical Development, Inc.; cited from earlier work
[8] = doses of 20 and 40 mg/day; cited from earlier work
A2A receptor = settings: A2A vs A1, A2B, A3; cited from earlier work
[9] = istradefylline 40 mg + steady-state rifampin 600 mg/day, arithmetic mean (SD)
[10] = istradefylline 40 mg alone, arithmetic mean (SD)
[11] = ln-transformed, istradefylline 40 mg + rifampin 600 mg/day, geometric mean (CV%)
[12] = ln-transformed, istradefylline 40 mg alone, geometric mean (CV%)
[13] = metabolite-to-parent ratio, istradefylline 40 mg alone, arithmetic mean (SD)
[14] = during administration of the substance alone
[15] = healthy subjects, independent of dose

Exposure of metabolite in plasma as share of total drug exposure ([1]; generally): < 9%
AUCinf [1, 9]: 159 (47.6) ^b ng·h/mL
AUClast [1, 9]: 118 (44.3) ng·h/mL
t1/2 [1, 9]: 17.6 (4.95) ^b h
Tmax ([1]; istradefylline 40 mg + steady-state rifampin 600 mg/day, median (min, max)): 3.0 (1.0, 6.0) h
AUClast [1, 10]: 123 (77.6) ng·h/mL
Tmax ([1]; istradefylline 40 mg alone, median (min, max)): 3.5 (2.0, 12.0) h
Geometric Mean Ratio (90%CI) of AUClast [1]: 1.04 (0.90–1.21)
Geometric Mean Ratio (90%CI) of Cmax [1]: 1.79 (1.59–2.01)
Geometric Mean Ratio (90%CI) of AUClast ([1]; listed as istradefylline M1): 1.04
Geometric Mean Ratio (90%CI) of Cmax ([1]; listed as istradefylline M1): 1.79
All M/P ratios ([1]; istradefylline alone or with rifampin (M8: except M/P ratio for Cmax after coadministration)): < 9%
Change in AUClast during rifampin coadministration (GMR comparison) ([1]; ln-transformed data): +4%
Change in Cmax during rifampin coadministration (GMR comparison) ([1]; ln-transformed data): +79%
AUClast, geometric mean [1, 11]: 110 (41.8) ng·h/mL
Cmax, geometric mean [1, 11]: 7.0 (29.0) ng/mL
AUClast, geometric mean [1, 12]: 105 (61.4) ng·h/mL
Cmax, geometric mean [1, 12]: 3.90 (46.3) ng/mL
M/P ratio (AUClast) [1, 13]: 0.0134 (0.0078)
M/P ratio (Cmax) [1, 13]: 0.0241 (0.0045)
Cmax ([1]; plasma, single oral istradefylline 40 mg alone, arithmetic mean (SD)): 4.34 (2.49) ng/mL
Compound: CCn1c(=O)c2c(nc(/C=C/c3ccc(O)c(OC)c3)n2C)n(CC)c1=O [M1 metabolite, 4′‐O‐monodesmethylated derivative of istradefylline]

Decrease in istradefylline exposure based on AUC values ([1]; during coadministration of steady-state oral rifampin 600 mg/day): ~80%
Cmax ([1]; human, plasma, oral, 40 mg): 171 ng/mL
Tmax ([1]; human, plasma, oral, 40 mg): 2 h
Vd/F ([1]; human, plasma, oral, 40 mg): 515 L
half-life ([1]; human, plasma, oral, 40 mg): 94.8 h
AUC(0-t) ([1]; human, plasma, oral, 40 mg, geometric mean, ln-transformed, istradefylline 40 mg alone, geometric mean (CV%)): 9460 ng·h/mL
AUC(0-t) ([1]; human, plasma, oral, 40 mg, istradefylline 40 mg alone, arithmetic mean (SD)): 9850 ng·h/mL
Cmax ([1]; human, plasma, po, 40 mg): 181 ng/mL
CL/F [1, 9]: 20.6 (6.7) L/h
CL/F [1, 10]: 4.0 (1.5) L/h
CL/F ([1]; istradefylline 40 mg alone, arithmetic mean (SD), listed as istradefylline): 4.0 L/h and 4.00 L/h
Geometric Mean Ratio (90%CI) of AUCinf [1]: 0.19 (0.18–0.20)
Geometric Mean Ratio (90%CI) of AUClast [1]: 0.21 (0.19–0.22)
Geometric Mean Ratio (90%CI) of Cmax [1]: 0.55 (0.49–0.62)
Geometric Mean Ratio (90%CI) of AUCinf ([1]; listed as istradefylline): 0.19
Geometric Mean Ratio (90%CI) of AUClast ([1]; listed as istradefylline): 0.21
Geometric Mean Ratio (90%CI) of Cmax ([1]; listed as istradefylline): 0.55
Compound: CCn1c(=O)c2c(nc(/C=C/c3ccc(OC)c(OC)c3)n2C)n(CC)c1=O [Istradefylline]
Subjects who experienced AEs (Safety and tolerability; during administration of istradefylline + rifampin): 25%
Subjects who experienced AEs (Safety and tolerability; [14]): 20%
Tolerability (Safety and tolerability; given alone or in combination with rifampin): well tolerated
Treatment-related AEs (considered related to istradefylline) (Safety and tolerability; while receiving istradefylline alone, mild, transient disturbance in attention, asthenia, intermittent dizziness): single subject
Aqueous solubility [2]: poor aqueous solubility
Bound to plasma protein [3]: ~98%
Dose proportionality of exposure (Cmax and AUC) ([4]; healthy subjects and PD patients): directly proportional to istradefylline dose (up to 80 mg)
Apparent clearance (CL/F) [4, 15]: 4.1 to 6.0 L/h
Apparent volume of distribution (Vz/F) [4, 15]: 448 to 557 L
Terminal elimination half-life (t1/2) [4, 15]: 67 to 95 h
CYP isoenzymes partly involved in metabolism [5]: CYP1A2, 2B6, 2C8, 2C9, 2C18, and 2D6*1
Main CYP isoenzymes involved in metabolism [5]: CYP1A1, 3A4, and 3A5
Increase in AUC during the dosing interval at steady state (AUCss) [6]: 38%
Increase in AUCinf [7]: 2.5 fold
P-gp substrate (P‐glycoprotein (P‐gp)): not a P‐gp substrate
OFF time in PD patients [8]: statistically significant improvement in OFF time
In vitro affinity, selectivity among adenosine receptor subtypes (A2A receptor): higher in vitro affinity toward the A2A receptor than for A1, A2B, and A3 receptors

Compound: CO[C@H]1/C=C/O[C@@]2(C)Oc3c(C)c(O)c4c(O)c(c(/C=N/N5CCN(C)CC5)c(O)c4c3C2=O)NC(=O)/C(C)=C\C=C\[C@H](C)[C@H](O)[C@@H](C)[C@@H](O)[C@@H](C)[C@H](OC(C)=O)[C@@H]1C [rifampin, reference compound]
Subjects who experienced AEs (Safety and tolerability; [14]): 85%
Subjects with chromaturia (Safety and tolerability; subjects receiving rifampin): 70%

From PMC5811788 (Journal of Clinical Pharmacology, 2017)
